# Measurements gathered from unrelated publications.
# Protocols differ between the studies behind these lines.
# Method: competition with immobilised ligand
# RPS6KA5 C-terminal kinase domain: Ribosomal protein S6 kinase alpha-5, C-terminal kinase domain (RPS6KA5, Homo sapiens, UniProt O75582)
# RPS6KA5 N-terminal kinase domain: Ribosomal protein S6 kinase alpha-5, N-terminal kinase domain (RPS6KA5, Homo sapiens, UniProt O75582)
target,test,setting,remaining binding [%],SMILES
RPS6KA5 C-terminal kinase domain,binding,1 µM,98,CN(C)c1nccc(-c2cnn3ncccc23)n1
RPS6KA5 C-terminal kinase domain,binding,1 µM,48,O=C(c1ccc(Nc2ncc(Cl)c(-c3ccc(Cl)s3)n2)cc1)N1CCC(N2CCCC2)CC1
RPS6KA5 N-terminal kinase domain,cell-free assay,1 µM,100,CC(=O)N1CCC(c2ccc(C(=O)NC3=NCCN3)cc2C(F)(F)F)CC1
RPS6KA5 N-terminal kinase domain,binding,1 µM,99,COc1cnc(Nc2cccc(S(N)(=O)=O)c2)nc1N1CCN(c2ccccc2)C(=O)C1
RPS6KA5 N-terminal kinase domain,binding,1 µM,100,CCN1CCN(Cc2ccc(C(=O)Nc3ccc(C)c(Oc4ccc5c(c4)CC(=O)N5)c3)cc2C(F)(F)F)CC1
RPS6KA5 N-terminal kinase domain,binding,1 µM,100,N[C@H]1CCN(c2nccc(-c3cnn4ncccc34)n2)C1
RPS6KA5 C-terminal kinase domain,binding,1 µM,54,O=C(c1ccc(Nc2ncc(Cl)c(-c3cc4ccccc4s3)n2)cc1)N1CCC(N2CCCC2)CC1
RPS6KA5 C-terminal kinase domain,cell-free assay,1 µM,68,CCC(=O)N[C@H]1CC[C@@H](C(=O)N(C)c2ccc(-c3nc4ccccc4o3)cc2)C1
RPS6KA5 C-terminal kinase domain,binding,1 µM,100,Nc1ncc2c(n1)-c1c([nH]c3ccc(C#CC4CC4)cc13)CCCC2
RPS6KA5 C-terminal kinase domain,binding,1 µM,86,O=C(c1ccc(Nc2nccc(-c3cc4ccccc4s3)n2)cc1)N1CCC(N2CCCC2)CC1
RPS6KA5 C-terminal kinase domain,cell-free assay,1 µM,100,O=C(O)[C@@H]1[C@@H](Cn2nnc3ccccc3c2=O)CC[C@H]1C(=O)c1ccc(OCCC2CCOCC2)cc1
RPS6KA5 N-terminal kinase domain,binding,1 µM,79,O=C(NCC1CCOCC1)c1n[nH]cc1NC(=O)c1c(F)cccc1F
RPS6KA5 N-terminal kinase domain,binding,1 µM,100,O=C(NCCCN1CCOCC1)c1ccc(Nc2ncc(Cl)c(-c3ccc(Cl)s3)n2)cc1
RPS6KA5 N-terminal kinase domain,binding,1 µM,100,F[C@@H]1CCN(c2nccc(-c3cnn4ncccc34)n2)C1
RPS6KA5 N-terminal kinase domain,binding,10 µM,100,c1cncc(-c2cccc(Nc3nccc(NC4CCCCC4)n3)c2)c1
RPS6KA5 C-terminal kinase domain,binding,1 µM,100,CNC(=O)[C@@H]1CC[C@@H](n2c(-c3ccc4cnccc4c3)nc3ccc(C(=O)NCc4cccc(C(N)=O)c4)cc32)C1
RPS6KA5 C-terminal kinase domain,binding,1 µM,100,O=C(NCCCN1CCOCC1)c1ccc(Nc2nccc(-c3cc4ccccc4s3)n2)cc1
RPS6KA5 C-terminal kinase domain,cell-free assay,5 µM,88,COc1ncc2cc3ccccc3nc2c1C#N
RPS6KA5 C-terminal kinase domain,binding,0.1 µM,92,C[C@@H](c1ccc(-n2cnc3c(N)ncnc32)cc1)N1CCc2nn(C)c(Cc3ccccc3)c2C1=O
RPS6KA5 C-terminal kinase domain,cell-free assay,1 µM,100,COc1ccc2c(c1)O[C@@H](c1ccc(OC)c(OC)c1)C[C@H]2NC(=O)C1(c2ccc3c(c2)OC(F)(F)O3)CC1
RPS6KA5 C-terminal kinase domain,binding,1 µM,100,O=C(Nc1c[nH]nc1C(=O)NC1CCNCC1)c1cc(F)cc(F)c1
RPS6KA5 N-terminal kinase domain,binding,1 µM,100,c1cnn2ncc(-c3ccnc(N4CCC45COC5)n3)c2c1
RPS6KA5 N-terminal kinase domain,binding,1 µM,100,Cc1cnc(Nc2ccc(C(=O)N3CCC(N4CCCC4)CC3)cc2)nc1-c1cc2ccccc2s1
RPS6KA5 N-terminal kinase domain,cell-free assay,0.1 µM,76,Cn1nc(C(=O)NCc2ccc(C(=O)O)cc2)cc1-c1ccc2[nH]ccc2c1
RPS6KA5 N-terminal kinase domain,binding,1 µM,92,COc1cnc(Nc2cccc(S(N)(=O)=O)c2)nc1N1CCN(c2ccccc2)CC1
RPS6KA5 N-terminal kinase domain,binding,1 µM,70,C[C@@H]1CCN(c2nccc(-c3cnn4ncccc34)n2)C1
RPS6KA5 C-terminal kinase domain,binding,1 µM,88,O=c1nc(-c2ccccn2)sc2ccccc12
RPS6KA5 N-terminal kinase domain,binding,1 µM,100,CN(CCCC(F)(F)F)c1nccc(-c2cnn3ncccc23)n1
RPS6KA5 N-terminal kinase domain,cell-free assay,1 µM,100,O=C(Nc1cccnn1)N1CC(C/C=C/c2cncc(Oc3ccc(C(F)(F)F)cn3)n2)C1
RPS6KA5 N-terminal kinase domain,binding,1 µM,100,C=CC(=O)N1CCC(C(=O)NCC(=O)N2CCN(c3nc(-c4cnc(N)nc4C(F)F)nc(N4CCOCC4)n3)CC2)CC1
RPS6KA5 C-terminal kinase domain,binding,1 µM,100,c1ccc(N2CCN(Cc3nc4ccccc4[nH]3)CC2)nc1
RPS6KA5 C-terminal kinase domain,binding,1 µM,100,Cc1cnn2ncc(-c3ccnc(N(C)C)n3)c2c1
